In ChEMBL document CHEMBL1146217, “Growth inhibition of Mycobacterium bovis, Mycobacterium tuberculosis and Mycobacterium avium in vitro: effect of 1-beta-D-2'-arabinofuranosyl and 1-(2'-deoxy-2'-fluoro-beta-D-2'-ribofuranosyl) pyrimidine nucleoside analogs” (J Med Chem, 2007):
≈ marks a conversion by molar mass, not a printed value.

Legend:
[1] = system: Mycobacterium tuberculosis; assay: Antimycobacterial activity against Mycobacterium tuberculosis H37Ra at 10 ug/mL by microplate Alamar blue assay; assay type: functional
Procedure, shortened: (§1)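 MABA with M. bovis BCG, M. tuberculosis H37Ra or M. avium ATCC 25291. DMSO stocks (10 mg/mL) diluted in 7H9GC; final inoculum 2.5 × 10⁵ CFU/mL. Incubated 6 days, then alamar blue plus Tween 80 added and read by fluorescence after about 24 h. […]. Tested in triplicate at 100, 50, 10 and 1 µg/mL; two experiments, mean reported.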

[2] = system: Mycobacterium tuberculosis; assay: Antimycobacterial activity against Mycobacterium tuberculosis H37Ra by microplate Alamar blue assay; assay type: functional
Procedure, shortened: (§2)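 Same alamar blue microplate setup (7H9GC, 2.5 × 10⁵ CFU/mL, 6 days, then dye read after about 24 h), using 2-fold compound dilutions. MIC90 is the lowest concentration giving about 90% inhibition relative to bacteria-only wells after background subtraction. Visual MIC is the lowest concentration preventing the blue-to-pink change.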

[3] = Toxicity against human foreskin fibroblast cells after 3 days by MTT test; assay type: cell-based
Procedure, shortened: (§3)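 MTT viability assay. Vero or HFF cells seeded at 2.5 × 10⁵ cells/well and left to attach 6-8 h. Exposed to compound at 100, 50, 25, 12.5, 6.3 and 1.5 µg/mL for 3 days at 37 °C, with a DMSO control. MTT added for 4 h, then solubilized overnight; absorbance read at 560-650 nm.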

[4] = system: Mycobacterium avium; assay: Antimycobacterial activity against Mycobacterium avium ATCC 25291 at 100 ug/mL by microplate Alamar blue assay; assay type: functional; procedure, shortened: as §1
[5] = system: Mycobacterium tuberculosis; assay: Antimycobacterial activity against Mycobacterium tuberculosis H37Ra at 50 ug/mL by microplate Alamar blue assay; assay type: functional; procedure, shortened: as §1
[6] = system: Vero; assay: Toxicity against Vero cells after 3 days by MTT test; assay type: cell-based; details: chlorocebus sabaeus, 72 h; procedure, shortened: as §3
[7] = system: Mycobacterium tuberculosis; assay: Antimycobacterial activity against Mycobacterium tuberculosis H37Ra at 1ug/mL by microplate Alamar blue assay; assay type: functional; procedure, shortened: as §1
[8] = system: Mycobacterium avium; assay: Antimycobacterial activity against Mycobacterium avium ATCC 25291 by microplate Alamar blue assay; assay type: functional; procedure, shortened: as §2
[9] = system: Mycobacterium avium; assay: Antimycobacterial activity against Mycobacterium avium ATCC 25291 at 50 ug/mL by microplate Alamar blue assay; assay type: functional; procedure, shortened: as §1
[10] = system: Mycobacterium tuberculosis; assay: Antimycobacterial activity against Mycobacterium tuberculosis H37Ra at 100 ug/mL by microplate Alamar blue assay; assay type: functional; procedure, shortened: as §1
[11] = system: Streptococcus pyogenes; assay: Antibacterial activity Streptococcus pyogenes ATCC 19615 after 16 to 20 hrs by broth microdilution method; assay type: functional; details: for MIC: Streptococcus pyogenes, ATCC 19615
Procedure, shortened: (§4)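 Broth microdilution MIC. Exponentially growing bacteria diluted in sterile liquid medium to a final inoculum of 1 × 10⁴ CFU/mL. Cultured with compound dilutions for 16-20 h; compounds tested at 100, 50, 10 and 1 µg/mL. MIC taken as the concentration giving 100% inhibition of bacterial growth.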

[12] = system: Bacillus subtilis; assay: Antibacterial activity against Bacillus subtilis ATCC 6633 after 16 to 20 hrs by broth microdilution method; assay type: functional; details: Bacillus subtilis, ATCC 6633; procedure, shortened: as §4
[13] = system: Staphylococcus epidermidis; assay: Antibacterial activity against Staphylococcus epidermidis ATCC 14990 after 16 to 20 hrs by broth microdilution method; assay type: functional; details: for MIC: Staphylococcus epidermidis, ATCC 14990; procedure, shortened: as §4
[14] = system: Salmonella typhimurium; assay: Antibacterial activity against Salmonella Typhimurium after 16 to 20 hrs by broth microdilution method; assay type: functional, Salmonella enterica subsp. enterica serovar Typhimurium; details: Salmonella enterica; procedure, shortened: as §4
[15] = system: Escherichia coli; assay: Antibacterial activity against Escherichia coli ATCC 25922 after 16 to 20 hrs by broth microdilution method; assay type: functional; details: Escherichia coli, ATCC 25922; procedure, shortened: as §4
[16] = system: Staphylococcus aureus; assay: Antibacterial activity against Staphylococcus aureus ATCC 25923 after 16 to 20 hrs by broth microdilution method; assay type: functional; details: for MIC: Staphylococcus aureus, ATCC 25923; procedure, shortened: as §4
[17] = system: Listeria monocytogenes; assay: Antibacterial activity Listeria monocytogenes ATCC 15313 after 16 to 20 hrs by broth microdilution method; assay type: functional; details: for MIC: Listeria monocytogenes, ATCC 15313; procedure, shortened: as §4
[18] = system: Proteus vulgaris; assay: Antibacterial activity against Proteus vulgaris ATCC 49132 after 16 to 20 hrs by broth microdilution method; assay type: functional; procedure, shortened: as §4
[19] = system: Enterococcus faecalis; assay: Antibacterial activity Enterococcus faecalis ATCC 29212 after 16 to 20 hrs by broth microdilution method; assay type: functional; details: for MIC: Enterococcus faecalis, ATCC 29212; procedure, shortened: as §4
[20] = system: Streptococcus pneumoniae; assay: Antibacterial activity Streptococcus pneumoniae ATCC 49619 after 16 to 20 hrs by broth microdilution method; assay type: functional; details: for MIC: Streptococcus pneumoniae, ATCC 49619; procedure, shortened: as §4
[21] = system: Klebsiella aerogenes; assay: Antibacterial activity against Enterobacter aerogenes after 16 to 20 hrs by broth microdilution method; assay type: functional; details: Klebsiella aerogenes; procedure, shortened: as §4
[22] = system: Pseudomonas aeruginosa; assay: Antibacterial activity against Pseudomonas aeruginosa […] after 16 to 20 hrs by broth microdilution method; assay type: functional; details: Pseudomonas aeruginosa, ATCC 13048; procedure, shortened: as §4

For `CCCCCCCCCCC#Cc1cn([C@@H]2O[C@H](CO)[C@@H](O)[C@@H]2O)c(=O)[nH]c1=O`, the inhibition at 10 µg/mL [1] was 100%, the MIC90 [2] was 1 µg/mL (≈ 2.45 µM) and the CC50 at 72 h [3] was greater than 100 µg/mL. For the same molecule, the inhibition at 100 µg/mL [4] was 100%, the inhibition at 50 µg/mL [5] was 100% and the CC10 [6] was greater than 100 µg/mL. For the same molecule, the inhibition at 1 µg/mL [7] was 75%, the MIC90 [8] was 50 µg/mL (≈ 122 µM) and the inhibition at 50 µg/mL [9] was 55%. The inhibition at 100 µg/mL [10] was 100%.

With `CCCCCCCCCCCC#Cc1cn([C@@H]2O[C@H](CO)[C@@H](O)[C@@H]2O)c(=O)[nH]c1=O` the inhibition at 10 µg/mL [1] was 50%, the MIC90 [2] was 10 µg/mL (≈ 23.7 µM) and the CC50 at 72 h [3] was greater than 100 µg/mL. It also gave an inhibition at 100 µg/mL [4] of 25%, an inhibition at 50 µg/mL [5] of 100% and a CC10 [6] greater than 100 µg/mL. For the same molecule, the inhibition at 100 µg/mL [10] was 100%.

In the case of `O=c1[nH]c(=O)n([C@@H]2O[C@H](CO)[C@@H](O)[C@H]2F)cc1Cl`, the inhibition at 100 µg/mL [4] is reported as 0% and the inhibition at 100 µg/mL [10] is reported as 20%.

`Cc1cn([C@@H]2O[C@H](CO)[C@@H](O)[C@H]2F)c(=O)[nH]c1=S` showed an inhibition at 100 µg/mL [4] of 0% and an inhibition at 100 µg/mL [10] of 25%.

Molecule `O=c1[nH]c(=O)n([C@@H]2O[C@H](CO)[C@@H](O)[C@@H]2O)cc1C(O)C(Cl)Cl` (some centres undefined) has an inhibition at 100 µg/mL [4] of 0% and an inhibition at 100 µg/mL [10] of 0%.

Molecule `O=c1[nH]c(=O)n([C@@H]2O[C@H](CO)[C@@H](O)[C@@H]2O)cc1C(O)CI` (some centres undefined) has an inhibition at 100 µg/mL [4] of 0% and an inhibition at 100 µg/mL [10] of 0%.

With `O=C(O)C(I)C(O)c1cn([C@@H]2O[C@H](CO)[C@@H](O)[C@H]2F)c(=O)[nH]c1=O` (some centres undefined) the inhibition at 100 µg/mL [4] was 0% and the inhibition at 100 µg/mL [10] was 0%.

`O=c1[nH]c(=O)n([C@@H]2O[C@H](CO)[C@@H](O)[C@@H]2O)cc1Cl` showed an inhibition at 100 µg/mL [4] of 0% and an inhibition at 100 µg/mL [10] of 0%.

Molecule `O=c1[nH]c(=S)ccn1[C@@H]1O[C@H](CO)[C@@H](O)[C@@H]1O` has an inhibition at 100 µg/mL [4] of 0% and an inhibition at 100 µg/mL [10] of 0%.

Molecule `CCCCCC#Cc1cn([C@@H]2O[C@H](CO)[C@@H](O)[C@H]2F)c(=O)[nH]c1=O` has a CC50 at 72 h [3] greater than 100 µg/mL, an inhibition at 100 µg/mL [4] of 0% and a CC10 [6] greater than 100 µg/mL. The inhibition at 100 µg/mL [10] was 50%.

Molecule `O=c1[nH]c(=S)ccn1[C@@H]1O[C@H](CO)[C@@H](O)[C@H]1F` has an inhibition at 100 µg/mL [4] of 0% and an inhibition at 100 µg/mL [10] of 25%.

Molecule `CCOC(=O)/C=C/c1cn([C@@H]2O[C@H](CO)[C@@H](O)[C@@H]2O)c(=O)[nH]c1=O` has an inhibition at 100 µg/mL [4] of 0% and an inhibition at 100 µg/mL [10] of 0%.

`CCCCCCCCC#Cc1cn([C@@H]2O[C@H](CO)[C@@H](O)[C@H]2F)c(=O)[nH]c1=O` showed an inhibition at 10 µg/mL [1] of 50%, an MIC90 [2] of 50 µg/mL (≈ 131 µM) and a CC50 at 72 h [3] greater than 100 µg/mL. For the same molecule, the inhibition at 100 µg/mL [4] was 50%, the Inhibition [11] was 100% and the MIC [11] was 100 µg/mL (≈ 261 µM). The MIC [12] was greater than 100 µg/mL, the inhibition at 50 µg/mL [5] was 100% and the CC10 [6] was greater than 100 µg/mL. It also gave an Inhibition [13] of 100%, an MIC [13] of 100 µg/mL (≈ 261 µM) and an inhibition at 1 µg/mL [7] of 25%. For the same molecule, the MIC [14] was greater than 100 µg/mL, the MIC [15] was greater than 100 µg/mL and the Inhibition [16] was 100%. For the same molecule, the MIC [16] was 100 µg/mL (≈ 261 µM), the Inhibition [17] was 100% and the MIC [17] was 100 µg/mL (≈ 261 µM). It also gave an MIC [18] greater than 100 µg/mL, an Inhibition [19] of 100% and an MIC [19] of 100 µg/mL (≈ 261 µM). The Inhibition [20] was 100%, the MIC [20] was 100 µg/mL (≈ 261 µM) and the MIC [21] was greater than 100 µg/mL. The inhibition at 100 µg/mL [10] was 100% and the MIC [22] was greater than 100 µg/mL.

For `O=C(O)/C=C/c1cn([C@@H]2O[C@H](CO)[C@@H](O)[C@H]2F)c(=O)[nH]c1=O`, the inhibition at 100 µg/mL [4] was 0% and the inhibition at 100 µg/mL [10] was 0%.

For `NNC(=O)c1ccncc1` [ISONIAZID], the MIC [11] was greater than 100 µg/mL, the MIC [12] was greater than 100 µg/mL and the MIC [13] was greater than 100 µg/mL. The MIC [14] was greater than 100 µg/mL, the MIC [15] was greater than 100 µg/mL and the MIC [16] was greater than 100 µg/mL. It also gave an MIC [17] greater than 100 µg/mL, an MIC [18] greater than 100 µg/mL and an MIC [19] greater than 100 µg/mL. For the same molecule, the MIC [20] was greater than 100 µg/mL, the MIC [21] was greater than 100 µg/mL and the MIC [22] was greater than 100 µg/mL.
